Test results reported in ChEMBL document CHEMBL3414467, “Exploring the 7-oxo-thiazolo[5,4-d]pyrimidine core for the design of new human adenosine A3 receptor antagonists. Synthesis, molecular modeling studies and pharmacological evaluation” (Eur J Med Chem, 2015).
pIC50, pKi: −log10 of the molar value.

Experiments:
[1] = molecular target: T1, Adenosine receptor A1 (Homo sapiens) (UniProt P30542); assay: Displacement of [3H]DPCPX from human adenosine A1 receptor expressed in CHO cell membranes at 1 uM incubated for 120 mins by scintillation counting method
T1 sequence (whole entry): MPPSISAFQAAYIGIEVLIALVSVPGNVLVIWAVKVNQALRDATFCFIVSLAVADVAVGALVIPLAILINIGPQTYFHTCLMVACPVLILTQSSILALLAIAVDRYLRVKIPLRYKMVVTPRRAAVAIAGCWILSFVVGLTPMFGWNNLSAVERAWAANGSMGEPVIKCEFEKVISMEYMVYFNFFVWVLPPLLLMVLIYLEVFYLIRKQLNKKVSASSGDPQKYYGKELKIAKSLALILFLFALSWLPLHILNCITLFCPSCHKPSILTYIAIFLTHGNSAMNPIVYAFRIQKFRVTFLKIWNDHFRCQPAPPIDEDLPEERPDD
Method in brief: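 Membranes from hA1-CHO cells (50 μg protein/assay), pretreated with adenosine deaminase 2 IU/mL, 30 min at 37 °C. Incubated with 1 nM [3H]DPCPX in 50 mM Tris HCl pH 7.4 for 120 min at 25 °C. Nonspecific binding defined with 1 μM DPCPX. Test compounds at 1 μM, reported as percent inhibition. Separation by GF/B filtration; read by scintillation counting.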

[2] = molecular target: T2, Adenosine receptor A3 (Homo sapiens) (UniProt P0DMS8); assay: Displacement of [125I]AB-MECA from human adenosine A3 receptor expressed in CHO cell membranes at 1 uM incubated for 120 mins by scintillation counting method
T2 sequence (whole entry): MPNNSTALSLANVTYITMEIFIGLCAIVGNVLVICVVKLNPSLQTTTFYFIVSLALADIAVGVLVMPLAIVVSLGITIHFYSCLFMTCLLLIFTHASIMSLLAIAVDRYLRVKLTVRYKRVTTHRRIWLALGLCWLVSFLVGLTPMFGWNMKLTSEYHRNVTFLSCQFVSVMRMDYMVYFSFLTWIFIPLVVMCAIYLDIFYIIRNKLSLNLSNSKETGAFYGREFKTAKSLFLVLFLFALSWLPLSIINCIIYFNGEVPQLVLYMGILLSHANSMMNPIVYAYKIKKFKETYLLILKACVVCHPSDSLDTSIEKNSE
Method in brief: (§1)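 Membranes from hA3-CHO cells (50 μg protein/assay), pretreated with 2 IU/mL adenosine deaminase. Incubated with 0.5 nM [125I]AB-MECA in 50 mM Tris HCl, 10 mM MgCl2, 1 mM EDTA, pH 7.4, with six to eight compound concentrations; percent inhibition taken at 1 μM. Ki from IC50 by Cheng–Prusoff, means of four assays in duplicate.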

[3] = molecular target: T3, Adenosine receptor A2b (Homo sapiens) (UniProt P29275); assay: Antagonist activity against human adenosine A2B receptor expressed in CHO cells assessed as inhibition of NECA-induced cAMP production at 1 uM by scintillation counting method; format: functional, cell-based
T3 sequence (whole entry): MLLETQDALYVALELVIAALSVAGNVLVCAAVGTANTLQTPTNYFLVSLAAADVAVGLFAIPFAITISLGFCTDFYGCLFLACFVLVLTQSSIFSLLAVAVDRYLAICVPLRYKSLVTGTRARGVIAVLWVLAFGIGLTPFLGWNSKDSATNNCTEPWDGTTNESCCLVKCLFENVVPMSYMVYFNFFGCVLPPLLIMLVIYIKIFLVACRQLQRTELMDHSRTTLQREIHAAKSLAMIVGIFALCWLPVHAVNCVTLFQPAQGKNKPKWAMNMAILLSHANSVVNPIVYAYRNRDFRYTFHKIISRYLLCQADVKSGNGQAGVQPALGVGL
Method in brief: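 hA2B-transfected CHO cells (1 × 10⁶ cells/assay) in buffered saline-glucose medium with 2 IU/mL adenosine deaminase and Ro 20-1724, preincubated 10 min at 37 °C, stimulated with 200 nM NECA; test compounds at 1 μM, reported as percent inhibition. Stopped with cold 6% TCA, ether-extracted; cAMP measured by competition binding with [3H]cAMP and beef adrenal binding protein.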

[4] = molecular target: Adenosine receptor A2a (Homo sapiens) (UniProt P29274); assay: Displacement of [3H]ZM241385 from human adenosine A2A receptor expressed in CHO cell membranes at 1 uM incubated for 60 mins by scintillation counting method
Method in brief: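 Membranes from hA2A-CHO cells (50 μg protein/assay), deaminase-treated. Incubated with 1 nM [3H]ZM241385 in 50 mM Tris HCl, 10 mM MgCl2, pH 7.4 for 60 min at 4 °C. Nonspecific binding defined with 1 μM ZM241385. Test compounds at 1 μM, reported as percent inhibition. Filter separation; scintillation counting.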

Adenosine receptor A3 [5] = molecular target: T4, Adenosine receptor A3 (Homo sapiens, UniProt P0DMS8); assay: Displacement of [125I]AB-MECA from human adenosine A3 receptor expressed in CHO cell membranes incubated for 120 mins by scintillation counting method; method in brief: as §1
T4 sequence (P0DMS8 whole entry): T2 sequence (whole entry)

Adenosine receptor A3 [6] = molecular target: T4, Adenosine receptor A3; assay: Antagonist activity against human adenosine A3 receptor expressed in CHO cells assessed as blockade of Cl-IB-MECA-induced inhibition of forskolin-induced cAMP production by scintillation counting method; format: functional, cell-based
Method in brief: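 hA3-transfected CHO cells (1 × 10⁶ cells/assay) in buffered medium pH 7.4 with 2 IU/mL adenosine deaminase and Ro 20-1724, preincubated 10 min at 37 °C; antagonists tested against 100 nM Cl-IB-MECA. Stopped with cold TCA; cAMP measured by [3H]cAMP competition binding with adrenal binding protein. IC50 from sigmoid nonlinear regression, mean of four experiments.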

Sequence of Adenosine receptor A2a (Homo sapiens) (P29274 whole entry): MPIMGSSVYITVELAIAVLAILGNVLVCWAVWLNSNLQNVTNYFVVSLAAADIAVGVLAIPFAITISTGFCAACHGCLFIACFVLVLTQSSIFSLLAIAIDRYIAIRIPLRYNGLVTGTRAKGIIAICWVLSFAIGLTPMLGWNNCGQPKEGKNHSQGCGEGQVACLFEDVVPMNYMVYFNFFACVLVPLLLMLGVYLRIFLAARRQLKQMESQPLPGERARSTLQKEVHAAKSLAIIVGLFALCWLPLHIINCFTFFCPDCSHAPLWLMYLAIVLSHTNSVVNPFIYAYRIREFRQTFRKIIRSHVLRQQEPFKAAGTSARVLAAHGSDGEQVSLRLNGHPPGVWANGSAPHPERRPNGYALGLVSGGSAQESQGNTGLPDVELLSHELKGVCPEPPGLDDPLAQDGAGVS

| SMILES | inhibition [1] [%] | inhibition [2] [%] | inhibition [3] [%] | inhibition [4] [%] | pKi (Adenosine receptor A3 [5]) | pIC50 (Adenosine receptor A3 [6]) |
| --- | --- | --- | --- | --- | --- | --- |
| Cc1nc2sc(-c3ccc(C(F)(F)F)cc3)nc2c(=O)[nH]1 | 1 | 32 | 1 | 37 | – | – |
| Cc1cccc(Nc2nc3c(=O)[nH]c(C)nc3s2)c1 | 12 | – | 1 | 8 | 6.35 | – |
| Cc1nc2sc(-c3ccc(F)cc3)nc2c(=O)[nH]1 | 1 | – | 17 | 15 | 6.97 | – |
| Cc1nc2sc(-c3ccc(Cl)cc3)nc2c(=O)[nH]1 | 1 | – | 1 | 1 | 7.74 | 7.38 |
| Cc1nc2sc(-c3ccc(C(=O)O)cc3)nc2c(=O)[nH]1 | 1 | 1 | 1 | 1 | – | – |
| Cc1nc2sc(Nc3ccccc3)nc2c(=O)[nH]1 | 24 | 45 | 1 | 14 | – | – |
| COc1ccc(Nc2nc3c(=O)[nH]c(C)nc3s2)cc1 | 1 | 36 | 1 | 1 | – | – |
| COc1cccc(Nc2nc3c(=O)[nH]c(C)nc3s2)c1 | 8 | – | 1 | 1 | 6.95 | – |
| Cc1ccc(Nc2nc3c(=O)[nH]c(C)nc3s2)cc1 | 20 | 47 | 1 | 18 | – | – |
| Cc1nc2sc(-n3ccnc3)nc2c(=O)[nH]1 | 1 | 8 | 1 | 1 | – | – |
| Cc1nc2sc(-c3ccco3)nc2c(=O)[nH]1 | 37 | 20 | 2 | 1 | – | – |
| Cc1nc2sc(-c3cccc(F)c3)nc2c(=O)[nH]1 | 1 | – | 1 | 1 | 6.96 | – |
| Cc1nc2sc(-c3cccc(C(F)(F)F)c3)nc2c(=O)[nH]1 | 1 | 15 | 17 | 15 | – | – |
| Cc1nc2sc(-c3cccs3)nc2c(=O)[nH]1 | 4 | – | 1 | 1 | 6.61 | – |
| Cc1nc2sc(-c3ccc(O)cc3)nc2c(=O)[nH]1 | 1 | 15 | 1 | 1 | – | – |
| Cc1nc2sc(-n3cccc3)nc2c(=O)[nH]1 | 1 | – | 3 | 9 | 6.64 | – |
| Cc1nc2sc(Nc3cccc(Cl)c3)nc2c(=O)[nH]1 | 44 | 48 | 1 | 21 | – | – |
| Cc1nc2sc(Nc3ccc(Cl)c(Cl)c3)nc2c(=O)[nH]1 | 30 | 25 | 1 | 16 | – | – |
| Cc1nc2sc(Nc3ccc(Cl)cc3)nc2c(=O)[nH]1 | 33 | 49 | 1 | 18 | – | – |

The remaining lines, values ahead:

| inhibition [1] [%] | inhibition [2] [%] | inhibition [3] [%] | inhibition [4] [%] | pKi (Adenosine receptor A3 [5]) | pIC50 (Adenosine receptor A3 [6]) | SMILES |
| --- | --- | --- | --- | --- | --- | --- |
| 1 | 5 | 1 | 1 | – | – | CCOc1nc(C)nc2sc(-c3ccc(C)cc3)nc12 |
| 1 | 28 | 4 | 12 | – | – | COc1cccc(-c2nc3c(=O)[nH]c(C)nc3s2)c1 |
| 10 | – | 3 | 1 | 7.42 | – | COc1ccc(-c2nc3c(=O)[nH]c(C)nc3s2)cc1 |
| 1 | – | 1 | 31 | 6.42 | – | Cc1cccc(-c2nc3c(=O)[nH]c(C)nc3s2)c1 |
| 6 | 10 | 1 | 9 | – | – | CCOc1nc(C)nc2sc(-c3ccc(Cl)cc3)nc12 |
| 1 | 15 | 1 | 1 | – | – | Cc1nc2sc(-c3ccncc3)nc2c(=O)[nH]1 |
| 11 | 6 | 1 | 1 | – | – | CCOc1nc(C)nc2sc(-c3ccccc3)nc12 |
| 11 | – | 1 | 1 | 7.07 | 6.66 | Cc1nc2sc(-c3ccccc3)nc2c(=O)[nH]1 |
| 11 | – | 1 | 1 | 6.37 | – | Cc1nc2sc(Cc3ccccc3)nc2c(=O)[nH]1 |
| 1 | 33 | 1 | 1 | – | – | Cc1nc2sc(-c3cccnc3)nc2c(=O)[nH]1 |
| 17 | – | 3 | 2 | 7.48 | – | Cc1ccc(-c2nc3c(=O)[nH]c(C)nc3s2)cc1 |
| 3 | – | 1 | 25 | 6.96 | – | CCOc1nc(C)nc2sc(Nc3cccc(OC)c3)nc12 |
| 2 | 45 | 1 | 3 | – | – | CCOc1nc(C)nc2sc(Nc3ccccc3)nc12 |
| 24 | – | 1 | 10 | 6.08 | – | Cc1nc2sc(-c3cccc(Cl)c3)nc2c(=O)[nH]1 |
